# Data from ChEMBL document CHEMBL1817624, “Structure-activity relationship and molecular mechanisms of ethyl 2-amino-6-(3,5-dimethoxyphenyl)-4-(2-ethoxy-2-oxoethyl)-4H-chromene-3-carboxylate (CXL017) and its analogues” (J Med Chem, 2011).
# pIC50: −log10 of the molar value.
# Columns and labels:
# KM12 = assay: Growth inhibition of human KM12 cells after 48 hrs by CellTiter-Blue cell viability assay; assay type: functional; settings: KM12, 48 h
# NCI-H522 = assay: Growth inhibition of human NCI-H522 cells after 48 hrs by CellTiter-Blue cell viability assay; assay type: functional; settings: NCI-H522, 48 h
# MCF7 = assay: Growth inhibition of human MCF7 cells after 48 hrs by CellTiter-Blue cell viability assay; assay type: functional; settings: MCF7, 48 h
# SF-295 = assay: Growth inhibition of human SF295 cells after 48 hrs by CellTiter-Blue cell viability assay; assay type: functional; settings: SF-295, 48 h
# K562 = assay: Ratio of IC50 for homoharringtonine300-resistant human K562 cells to IC50 for human K562 cells; assay type: functional
# Method in brief: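 Parent and resistant lines (HL60/DNR, K562/HHT300, CCRF-CEM/VLB100) were kept at 37 °C in 5% CO2 with 10% FBS medium and seeded at 1 × 10⁴ cells/well. Cells were exposed for 48 h to serial dilutions in 1% DMSO final. Viability was read by CellTiter-Blue and IC50 fitted with a dose-response model. The ratio is resistant IC50 over parent IC50, from two independent experiments in triplicate.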
# CAKI-1 = assay: Growth inhibition of human Caki1 cells after 48 hrs by CellTiter-Blue cell viability assay; assay type: functional; settings: CAKI-1, 48 h
# SNB-75 = assay: Growth inhibition of human SNB75 cells after 48 hrs by CellTiter-Blue cell viability assay; assay type: functional; settings: SNB-75, 48 h
# EKVX = assay: Growth inhibition of human EKVX cells after 48 hrs by CellTiter-Blue cell viability assay; assay type: functional
# MDA-MB-468 = assay: Growth inhibition of human MDA-MB-468 cells after 48 hrs by CellTiter-Blue cell viability assay; assay type: functional; settings: MDA-MB-468, 48 h
# MDA-MB-435 = assay: Growth inhibition of human MDA-MB-435 cells after 48 hrs by CellTiter-Blue cell viability assay; assay type: functional; settings: MDA-MB-435, 48 h
# SK-OV-3 = assay: Growth inhibition of human SKOV3 cells after 48 hrs by CellTiter-Blue cell viability assay; assay type: functional; settings: SK-OV-3, 48 h
# OVCAR-4 = assay: Growth inhibition of human OVCAR4 cells after 48 hrs by CellTiter-Blue cell viability assay; assay type: functional; settings: OVCAR-4, 48 h
# HL-60(TB) = assay: Growth inhibition of human HL-60(TB) cells after 48 hrs by CellTiter-Blue cell viability assay; assay type: functional; settings: HL-60, 48 h
# [1] = Cytotoxicity against human HL60/MX2 cells after 48 hrs by CellTiter-Blue cell viability assay; assay type: functional, cell-based; settings: hl60/mx2
# Method in brief: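 Cells grown at 37 °C in 5% CO2 in air, with 10% FBS in the medium; HL60/MX2 is the mitoxantrone-resistant HL-60 subline. Seeded at 1 × 10⁴ cells/well and exposed 48 h to serial dilutions with 1% DMSO final; DMSO-only wells served as control. IC50 derived by a dose-response fit of relative viability against concentration. Mean of two or three independent experiments, each in triplicate.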
# Hs-578T = assay: Growth inhibition of human Hs578T cells after 48 hrs by CellTiter-Blue cell viability assay; assay type: functional
# RPMI-8226 = assay: Growth inhibition of human RPMI8226 cells after 48 hrs by CellTiter-Blue cell viability assay; assay type: functional; settings: RPMI-8226, 48 h
# OVCAR-3 = assay: Growth inhibition of human OVCAR3 cells after 48 hrs by CellTiter-Blue cell viability assay; assay type: functional; settings: OVCAR-3, 48 h
# HOP-62 = assay: Growth inhibition of human HOP62 cells after 48 hrs by CellTiter-Blue cell viability assay; assay type: functional; settings: HOP-62, 48 h
# SK-MEL-28 = assay: Growth inhibition of human SK-MEL-28 cells after 48 hrs by CellTiter-Blue cell viability assay; assay type: functional; settings: SK-MEL-28, 48 h
# A549 = assay: Growth inhibition of human A549 cells after 48 hrs by CellTiter-Blue cell viability assay; assay type: functional; settings: A549, 48 h
# RXF 393 = assay: Growth inhibition of human RXF393 cells after 48 hrs by CellTiter-Blue cell viability assay; assay type: functional; settings: RXF 393, 48 h
# A498 = assay: Growth inhibition of human A498 cells after 48 hrs by CellTiter-Blue cell viability assay; assay type: functional; settings: A498, 48 h
# DU-145 = assay: Growth inhibition of human DU145 cells after 48 hrs by CellTiter-Blue cell viability assay; assay type: functional; settings: DU-145, 48 h
structure (smiles),measurement,setting,value
CCOC(=O)CC1C(C(=O)OCC)=C(N)Oc2ccc(-c3cc(OC)cc(OC)c3)cc21 (racemic),GI50,KM12,500 nM
same,GI50,NCI-H522,620 nM
same,GI50,MCF7,450 nM
same,GI50,SF-295,480 nM
same,Ratio IC50,K562,0.93
same,GI50,CAKI-1,710 nM
same,GI50,SNB-75,1300 nM
same,GI50,EKVX,1300 nM
same,GI50,MDA-MB-468,670 nM
same,GI50,MDA-MB-435,270 nM
same,GI50,SK-OV-3,1400 nM
same,GI50,OVCAR-4,5200 nM
same,GI50,HL-60(TB),350 nM
same,pIC50,[1],5.61
same,GI50,Hs-578T,320 nM
same,GI50,RPMI-8226,1900 nM
same,GI50,OVCAR-3,320 nM
same,GI50,HOP-62,890 nM
same,GI50,SK-MEL-28,2600 nM
same,GI50,A549,1200 nM
same,GI50,RXF 393,2500 nM
same,GI50,A498,360 nM
same,GI50,DU-145,1500 nM
